Laboratory results taken from ChEMBL document CHEMBL4382192, “Discovery of a potent dual ALK and EGFR T790M inhibitor” (Eur J Med Chem, 2017).

Tests used:
[1] = tested on: Tyrosine-protein kinase ABL1 (Homo sapiens), P00519 [H396P]; assay: Binding affinity to human phosphorylated ABL1 H396P mutant (S229 to K512 residues) expressed in mammalian expression system assessed as residual binding level at 1 uM by Kinomescan method relative to control
Summary of the method: (§1)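 Kinome-wide selectivity panel run by the KINOMEscan method, with the test compound at a single concentration of 1 μM. Wild-type and mutant kinases were profiled in the same screen.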

[2] = biological target: Activin receptor type-1 (Homo sapiens) (UniProt Q04771); assay: Binding affinity to wild-type human ACVR1 (C188 to C509 residues) expressed in bacterial expression system assessed as residual binding level at 1 uM by Kinomescan method relative to control
[3] = biological target: Mitogen-activated protein kinase kinase kinase 6 (Homo sapiens) (UniProt O95382); assay: Binding affinity to wild-type human partial length ASK2 (M278 to R972 residues) expressed in mammalian expression system assessed as residual binding level at 1 uM by Kinomescan method relative to control
[4] = biological target: Tyrosine-protein kinase Blk (Homo sapiens, UniProt P51451); assay: Binding affinity to wild-type human partial length BLK (G211 to L503 residues) expressed in bacterial expression system assessed as residual binding level at 1 uM by Kinomescan method relative to control
[5] = biological target: Cyclin-dependent kinase 3 (Homo sapiens) (UniProt Q00526); assay: Binding affinity to wild-type human full length CDK3 (M1 to H305 residues) expressed in bacterial expression system assessed as residual binding level at 1 uM by Kinomescan method relative to control
[6] = biological target: Receptor-type tyrosine-protein kinase FLT3 (Homo sapiens) (UniProt P36888); assay: Binding affinity to wild-type human partial length autoinhibited FLT3 (H564 to Y969 residues) expressed in mammalian expression system assessed as residual binding level at 1 uM by Kinomescan method relative to control
[7] = biological target: Tyrosine-protein kinase FRK (Homo sapiens) (UniProt P42685); assay: Binding affinity to wild-type human partial length FRK (A215 to F503 residues) expressed in bacterial expression system assessed as residual binding level at 1 uM by Kinomescan method relative to control
[8] = biological target: Beta-adrenergic receptor kinase 1 (Homo sapiens) (UniProt P25098); assay: Binding affinity to wild-type human full length GRK2 (M1 to L689 residues) expressed in mammalian expression system assessed as residual binding level at 1 uM by Kinomescan method relative to control
Summary of the method: (§2)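 Single-point kinome-wide KINOMEscan binding panel, test compound at 1 μM, run by the provider's standard protocol.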

[9] = biological target: Insulin receptor-related protein (Homo sapiens) (UniProt P14616); assay: Binding affinity to wild-type human partial length INSRR (R950 to E1278 residues) expressed in bacterial expression system assessed as residual binding level at 1 uM by Kinomescan method relative to control
[10] = biological target: Interleukin-1 receptor-associated kinase 3 (Homo sapiens) (UniProt Q9Y616); assay: Binding affinity to wild-type human partial length IRAK3 (V147 to E596 residues) expressed in bacterial expression system assessed as residual binding level at 1 uM by Kinomescan method relative to control
[11] = tested on: Mast/stem cell growth factor receptor Kit (Homo sapiens), P10721 [UNDEFINED MUTATION]; assay: Binding affinity to human partial length KIT V559D/V654 double mutant (Y545 to D952 residues) expressed in bacterial expression system assessed as residual binding level at 1 uM by Kinomescan method relative to control; summary of the method: as §1
[12] = biological target: Serine/threonine-protein kinase 3 (Homo sapiens) (UniProt Q13188); assay: Binding affinity to wild-type human partial length MST2 (D17 to E318 residues) expressed in bacterial expression system assessed as residual binding level at 1 uM by Kinomescan method relative to control
[13] = biological target: Serine/threonine-protein kinase 24 (Homo sapiens) (UniProt Q9Y6E0); assay: Binding affinity to wild-type human partial length MST3 (A30 to S311 residues) expressed in bacterial expression system assessed as residual binding level at 1 uM by Kinomescan method relative to control
[14] = biological target: Serine/threonine-protein kinase PAK 1 (Homo sapiens) (UniProt Q13153); assay: Binding affinity to wild-type human partial length PAK1 (S149 to H545 residues) expressed in bacterial expression system assessed as residual binding level at 1 uM by Kinomescan method relative to control
[15] = tested on: Phosphatidylinositol 4,5-bisphosphate 3-kinase catalytic subunit alpha isoform (Homo sapiens), P42336 [H1047L]; assay: Binding affinity to human partial length PIK3CA H1047L mutant (R108 to N1068 residues) expressed in mammalian expression system assessed as residual binding level at 1 uM by Kinomescan method relative to control
[16] = biological target: Serine/threonine-protein kinase N2 (Homo sapiens) (UniProt Q16513); assay: Binding affinity to wild-type human partial length PKN2 (E634 to C984 residues) expressed in bacterial expression system assessed as residual binding level at 1 uM by Kinomescan method relative to control
[17] = biological target: Serine/threonine-protein kinase PLK2 (Homo sapiens) (UniProt Q9NYY3); assay: Binding affinity to wild-type human partial length PLK2 (H58 to F354 residues) expressed in mammalian expression system assessed as residual binding level at 1 uM by Kinomescan method relative to control
[18] = biological target: Protein kinase C epsilon type (Homo sapiens) (UniProt Q02156); assay: Binding affinity to wild-type human partial length PRKCE (A378 to P737 residues) expressed in mammalian expression system assessed as residual binding level at 1 uM by Kinomescan method relative to control
[19] = biological target: cGMP-dependent protein kinase 2 (Homo sapiens) (UniProt Q13237); assay: Binding affinity to wild-type human partial length PRKG2 (S422 to F762 residues) expressed in mammalian expression system assessed as residual binding level at 1 uM by Kinomescan method relative to control
[20] = biological target: Protein-tyrosine kinase 2-beta (Homo sapiens) (UniProt Q14289); assay: Binding affinity to wild-type human full length PYK2 (M1 to E967 residues) expressed in bacterial expression system assessed as residual binding level at 1 uM by Kinomescan method relative to control; summary of the method: as §2
[21] = biological target: TGF-beta receptor type-2 (Homo sapiens) (UniProt P37173); assay: Binding affinity to wild-type human partial length TGFBR2 (I218 to K567 residues) expressed in bacterial expression system assessed as residual binding level at 1 uM by Kinomescan method relative to control
[22] = biological target: BDNF/NT-3 growth factors receptor (Homo sapiens) (UniProt Q16620); assay: Binding affinity to wild-type human partial length TRKB (Q547 to G838 residues) expressed in mammalian expression system assessed as residual binding level at 1 uM by Kinomescan method relative to control
[23] = biological target: Dual specificity protein kinase TTK (Homo sapiens) (UniProt P33981); assay: Binding affinity to wild-type human partial length TTK (N505 to V798 residues) expressed in bacterial expression system assessed as residual binding level at 1 uM by Kinomescan method relative to control

Interleukin-1 receptor-associated kinase 3 (Homo sapiens), sequence (Q9Y616 whole entry, the tested form may be a part): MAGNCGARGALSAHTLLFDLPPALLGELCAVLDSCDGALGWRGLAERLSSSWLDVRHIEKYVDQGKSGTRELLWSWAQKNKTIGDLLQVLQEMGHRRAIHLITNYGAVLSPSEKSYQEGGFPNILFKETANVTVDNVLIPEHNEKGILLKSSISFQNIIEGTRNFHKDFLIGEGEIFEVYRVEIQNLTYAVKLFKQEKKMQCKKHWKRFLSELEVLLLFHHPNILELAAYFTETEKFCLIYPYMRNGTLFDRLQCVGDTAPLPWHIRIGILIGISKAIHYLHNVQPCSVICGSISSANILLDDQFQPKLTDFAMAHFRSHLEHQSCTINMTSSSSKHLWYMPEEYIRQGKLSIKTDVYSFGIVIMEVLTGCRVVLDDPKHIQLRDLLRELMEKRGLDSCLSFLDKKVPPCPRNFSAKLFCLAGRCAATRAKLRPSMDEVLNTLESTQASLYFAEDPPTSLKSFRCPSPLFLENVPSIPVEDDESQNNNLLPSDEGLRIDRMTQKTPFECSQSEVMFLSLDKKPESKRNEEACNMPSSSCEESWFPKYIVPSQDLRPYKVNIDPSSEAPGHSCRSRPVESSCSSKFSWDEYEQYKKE
cGMP-dependent protein kinase 2 (Homo sapiens), sequence (Q13237 whole entry, the tested form may be a part): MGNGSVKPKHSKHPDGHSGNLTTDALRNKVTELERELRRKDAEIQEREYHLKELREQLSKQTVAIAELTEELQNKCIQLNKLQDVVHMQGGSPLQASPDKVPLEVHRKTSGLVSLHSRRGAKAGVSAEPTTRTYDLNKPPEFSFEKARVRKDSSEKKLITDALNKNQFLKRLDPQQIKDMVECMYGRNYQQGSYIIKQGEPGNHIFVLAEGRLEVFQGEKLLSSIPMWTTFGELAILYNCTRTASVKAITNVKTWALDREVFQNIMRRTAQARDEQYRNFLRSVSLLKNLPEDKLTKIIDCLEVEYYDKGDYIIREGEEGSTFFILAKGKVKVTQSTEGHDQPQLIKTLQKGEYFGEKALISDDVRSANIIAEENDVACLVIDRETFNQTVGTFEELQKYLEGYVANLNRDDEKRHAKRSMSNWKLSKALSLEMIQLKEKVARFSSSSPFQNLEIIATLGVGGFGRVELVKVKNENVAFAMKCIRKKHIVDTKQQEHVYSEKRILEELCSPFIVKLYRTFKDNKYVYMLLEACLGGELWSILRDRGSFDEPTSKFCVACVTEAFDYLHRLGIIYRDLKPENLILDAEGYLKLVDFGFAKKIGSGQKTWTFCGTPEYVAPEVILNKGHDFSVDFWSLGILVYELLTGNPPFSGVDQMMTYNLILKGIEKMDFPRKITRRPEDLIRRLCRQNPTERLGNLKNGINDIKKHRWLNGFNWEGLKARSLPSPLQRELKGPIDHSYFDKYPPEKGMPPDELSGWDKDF
Serine/threonine-protein kinase N2 (Homo sapiens), sequence (Q16513 whole entry, looked up, the tested form may be a part): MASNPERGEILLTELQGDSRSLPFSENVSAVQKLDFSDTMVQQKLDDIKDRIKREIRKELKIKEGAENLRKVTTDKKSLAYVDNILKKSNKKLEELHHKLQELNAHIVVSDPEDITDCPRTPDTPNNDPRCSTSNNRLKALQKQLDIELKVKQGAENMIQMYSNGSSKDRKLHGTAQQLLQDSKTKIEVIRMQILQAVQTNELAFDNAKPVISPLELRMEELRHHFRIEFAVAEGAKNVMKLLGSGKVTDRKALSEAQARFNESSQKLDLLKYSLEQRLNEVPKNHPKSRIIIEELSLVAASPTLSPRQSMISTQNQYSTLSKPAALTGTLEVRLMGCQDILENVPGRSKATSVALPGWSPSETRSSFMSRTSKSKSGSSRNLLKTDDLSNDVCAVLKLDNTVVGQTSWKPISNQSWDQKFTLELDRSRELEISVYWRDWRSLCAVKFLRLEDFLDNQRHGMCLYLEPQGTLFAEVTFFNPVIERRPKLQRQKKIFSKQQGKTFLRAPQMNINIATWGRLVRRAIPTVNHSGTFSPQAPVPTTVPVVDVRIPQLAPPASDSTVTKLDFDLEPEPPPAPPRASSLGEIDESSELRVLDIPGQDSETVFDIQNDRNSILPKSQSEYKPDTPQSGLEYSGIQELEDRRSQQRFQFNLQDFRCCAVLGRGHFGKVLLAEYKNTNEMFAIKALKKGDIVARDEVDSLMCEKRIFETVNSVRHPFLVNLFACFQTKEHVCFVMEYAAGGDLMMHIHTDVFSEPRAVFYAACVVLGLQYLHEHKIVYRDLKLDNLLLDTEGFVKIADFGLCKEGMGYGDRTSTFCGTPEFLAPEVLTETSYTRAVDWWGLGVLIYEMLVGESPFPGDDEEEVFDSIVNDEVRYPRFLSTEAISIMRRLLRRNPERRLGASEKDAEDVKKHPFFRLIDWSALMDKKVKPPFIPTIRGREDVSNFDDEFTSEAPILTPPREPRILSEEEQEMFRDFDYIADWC
Receptor-type tyrosine-protein kinase FLT3 (Homo sapiens), sequence (P36888 whole entry, the tested form may be a part): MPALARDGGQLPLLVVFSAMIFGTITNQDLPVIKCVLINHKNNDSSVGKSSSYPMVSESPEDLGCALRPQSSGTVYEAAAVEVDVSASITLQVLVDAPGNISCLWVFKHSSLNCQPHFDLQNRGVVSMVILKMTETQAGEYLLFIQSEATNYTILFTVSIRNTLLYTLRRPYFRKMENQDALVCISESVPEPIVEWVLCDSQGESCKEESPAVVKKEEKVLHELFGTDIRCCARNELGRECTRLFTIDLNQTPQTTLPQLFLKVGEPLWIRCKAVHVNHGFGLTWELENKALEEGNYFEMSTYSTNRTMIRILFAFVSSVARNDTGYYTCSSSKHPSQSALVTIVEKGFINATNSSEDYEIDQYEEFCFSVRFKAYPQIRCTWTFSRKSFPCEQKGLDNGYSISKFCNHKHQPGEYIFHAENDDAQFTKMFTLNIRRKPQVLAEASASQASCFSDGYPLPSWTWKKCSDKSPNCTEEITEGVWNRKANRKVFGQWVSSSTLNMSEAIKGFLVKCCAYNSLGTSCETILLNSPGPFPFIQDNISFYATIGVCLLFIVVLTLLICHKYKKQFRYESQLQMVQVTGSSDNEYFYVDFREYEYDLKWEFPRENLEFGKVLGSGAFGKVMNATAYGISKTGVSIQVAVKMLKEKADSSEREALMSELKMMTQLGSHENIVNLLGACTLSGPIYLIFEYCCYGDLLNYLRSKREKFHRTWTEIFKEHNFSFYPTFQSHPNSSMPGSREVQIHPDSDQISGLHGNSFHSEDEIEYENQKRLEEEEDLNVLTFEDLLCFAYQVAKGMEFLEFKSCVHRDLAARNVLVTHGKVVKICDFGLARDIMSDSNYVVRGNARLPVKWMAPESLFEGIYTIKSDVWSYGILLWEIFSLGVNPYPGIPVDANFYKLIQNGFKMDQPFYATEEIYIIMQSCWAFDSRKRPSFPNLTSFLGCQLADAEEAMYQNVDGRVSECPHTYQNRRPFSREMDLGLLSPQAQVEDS
Tyrosine-protein kinase FRK (Homo sapiens), sequence (P42685 whole entry, the tested form may be a part): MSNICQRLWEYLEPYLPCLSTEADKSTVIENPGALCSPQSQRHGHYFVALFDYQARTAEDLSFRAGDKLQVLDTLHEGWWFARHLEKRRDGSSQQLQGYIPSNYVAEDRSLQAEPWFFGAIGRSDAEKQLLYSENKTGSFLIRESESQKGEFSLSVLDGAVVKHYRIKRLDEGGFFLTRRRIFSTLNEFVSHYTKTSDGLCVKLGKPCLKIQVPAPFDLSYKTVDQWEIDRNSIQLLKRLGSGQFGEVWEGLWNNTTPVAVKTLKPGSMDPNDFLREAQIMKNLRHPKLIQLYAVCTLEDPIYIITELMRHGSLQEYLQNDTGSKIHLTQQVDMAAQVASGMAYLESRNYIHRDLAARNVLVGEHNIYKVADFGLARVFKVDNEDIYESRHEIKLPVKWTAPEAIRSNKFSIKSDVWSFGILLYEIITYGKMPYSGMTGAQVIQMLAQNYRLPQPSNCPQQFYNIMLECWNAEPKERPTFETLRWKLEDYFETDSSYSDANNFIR
Mast/stem cell growth factor receptor Kit (Homo sapiens), P10721 [UNDEFINED MUTATION], sequence (P10721 whole entry, looked up, stated change not applied, the tested form may be a part): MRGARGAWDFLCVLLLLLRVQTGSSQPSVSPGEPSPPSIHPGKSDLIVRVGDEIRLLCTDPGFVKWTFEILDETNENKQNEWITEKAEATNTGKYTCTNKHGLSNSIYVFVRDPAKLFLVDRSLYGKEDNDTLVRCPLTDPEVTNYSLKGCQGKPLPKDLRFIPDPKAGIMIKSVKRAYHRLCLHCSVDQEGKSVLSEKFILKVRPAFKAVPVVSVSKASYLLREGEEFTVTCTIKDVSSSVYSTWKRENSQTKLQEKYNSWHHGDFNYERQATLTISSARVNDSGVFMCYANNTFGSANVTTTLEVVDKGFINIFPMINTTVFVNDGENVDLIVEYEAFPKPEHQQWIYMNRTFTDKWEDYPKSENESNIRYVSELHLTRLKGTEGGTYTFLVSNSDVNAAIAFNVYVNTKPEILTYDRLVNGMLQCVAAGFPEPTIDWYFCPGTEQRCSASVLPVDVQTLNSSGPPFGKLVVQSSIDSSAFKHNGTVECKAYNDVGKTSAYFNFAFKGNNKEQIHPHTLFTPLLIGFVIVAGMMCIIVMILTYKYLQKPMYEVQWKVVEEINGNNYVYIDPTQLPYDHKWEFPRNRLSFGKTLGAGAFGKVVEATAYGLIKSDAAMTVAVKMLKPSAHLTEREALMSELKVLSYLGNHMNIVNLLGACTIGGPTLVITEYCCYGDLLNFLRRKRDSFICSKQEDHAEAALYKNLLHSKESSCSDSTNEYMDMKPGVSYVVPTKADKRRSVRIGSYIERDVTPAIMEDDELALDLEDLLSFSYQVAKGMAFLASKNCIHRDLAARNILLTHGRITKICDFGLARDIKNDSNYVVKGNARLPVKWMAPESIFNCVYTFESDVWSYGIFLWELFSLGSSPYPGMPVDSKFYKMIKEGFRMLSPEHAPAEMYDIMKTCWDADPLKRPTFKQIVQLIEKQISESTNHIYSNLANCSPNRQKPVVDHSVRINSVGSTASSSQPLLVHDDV

In the case of `C=CC(=O)Nc1cc(Nc2ncc(Cl)c(Nc3ccccc3S(=O)(=O)C(C)C)n2)c(OC)cc1N(C)CCN(C)C`, the Activity [1] is reported as 5.5%, the Activity [2] is reported as 9% and the Activity [3] is reported as 21%. It also gave an Activity [4] of 0.05%, an Activity [5] of 94% and an Activity [6] of 85%. The Activity [7] was 5.9%, the Activity [8] was 100% and the Activity [9] was 0.25%. The Activity [10] was 37%, the Activity [11] was 57% and the Activity [12] was 56%. For the same molecule, the Activity [13] was 39%, the Activity [14] was 65% and the Activity [15] was 86%. For the same molecule, the Activity [16] was 70%, the Activity [17] was 87% and the Activity [18] was 99%. For the same molecule, the Activity [19] was 79%, the Activity [20] was 0.5% and the Activity [21] was 82%. The Activity [22] was 30% and the Activity [23] was 29%.
